Data published in ChEMBL document CHEMBL4732121, “Imidazo[1,2-a]quinoxalines for melanoma treatment with original mechanism of action” (Eur J Med Chem, 2021).
pIC50: −log10 of the molar value.

Tested on: A-375
Test: Antiproliferative activity against human A-375 cells assessed as reduction in cell viability measured after 96 hrs by MTT assay
Type: functional, cell-based
Summary of the method: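 A375 cells in RPMI-1640 with 10% heat-inactivated FBS, 2 mM L-glutamine and antibiotics, 37°C, 5% CO₂. Seeded at 5000 cells/well and attached overnight, then exposed to 10⁻⁵–3.2.10⁻⁹ M in 0.15% DMSO/medium for 96 h. MTT at 0.5 mg/ml final for 4 h, formazan dissolved in 10% SDS/0.01 M HCl, OD 570 nm. At least three experiments in triplicate; IC50 from sigmoidal dose–response curves.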

Row | SMILES | pIC50 (Homo sapiens, A-375, 96 h) | pIC50 (a-375)
1 | NCCCCCCNc1nc2ccccc2n2c(-c3ccc(O)c(O)c3)cnc12 | 5.24 | –
2 | CNc1nc2cc(C(F)(F)F)ccc2n2c(-c3ccc(O)c(O)c3)cnc12 | 5.16 | –
3 | Nc1nc2ccccc2n2c(-c3ccc(O)c(O)c3)cnc12 | 7.22 | –
4 | CNc1nc2cc(OC(F)(F)F)ccc2n2c(-c3ccc(OC)c(OC)c3)cnc12 | 5.46 | –
5 | CNc1nccn2c(-c3ccc(O)c(O)c3)cnc12 | < 5.00 | –
6 | CNc1nccn2c(-c3ccc(OC)c(OC)c3)cnc12 | < 5.00 | –
7 | CN(C)c1nc2ccccc2n2c(-c3ccc(O)c(O)c3)cnc12 | 7.52 | –
8 | CNc1nc2ccccc2n2ccnc12 | < 5.00 | –
9 | Nc1nccn2c(-c3ccc(O)c(O)c3)cnc12 | < 5.00 | –

Second part, the molecule after the results:

Row | pIC50 (Homo sapiens, A-375, 96 h) | pIC50 (a-375) | SMILES
10 | < 5.00 | – | COc1ccc(-c2cnc3c(NCCNC(=O)OC(C)(C)C)nc4ccccc4n23)cc1OC
11 | < 5.00 | – | COc1ccc(-c2cnc3c(NCCCNC(=O)OC(C)(C)C)nc4ccccc4n23)cc1OC
12 | < 5.00 | – | COc1ccc(-c2cnc3c(N4CCN(C(=O)OC(C)(C)C)CC4)nc4ccccc4n23)cc1OC
13 | 6.71 | – | CNc1nc2ccccc2n2c(-c3ccc(OC)c(OC)c3)cnc12
14 | – | 5.77 | NCCNc1nc2ccccc2n2c(-c3ccc(O)c(O)c3)cnc12
